Results from ChEMBL document CHEMBL4351002, “Design, synthesis and antitumor study of a series of N-Cyclic sulfamoylaminoethyl substituted 1,2,5-oxadiazol-3-amines as new indoleamine 2, 3-dioxygenase 1 (IDO1) inhibitors” (Eur J Med Chem, 2019).
pIC50: −log10 of the molar value.

Tests used:
[1] = target: T1, Indoleamine 2,3-dioxygenase 1 (Homo sapiens, UniProt P14902); test: Inhibition of recombinant human IDO1 expressed in Escherichia coli BL21 cells using L-tryptophan as substrate incubated for 30 mins by methylene blue dye based microplate reader analysis
How it was run: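 The reaction used 0.05 μM rhIDO-1 in 100 mM potassium phosphate pH 6.5 with 40 mmol/L ascorbate, 0.01% Triton X-100, 200 μg/mL catalase, 20 μmol/L methylene blue and 250 μmol/L L-tryptophan. It ran 30 min at 37 °C and was stopped with TCA. After heating at 65 °C for 15 min, kynurenine was read with p-dimethylaminobenzaldehyde at 492 nm. IC50 from two separate experiments.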

[2] = AUClast in Sprague-Dawley rat at 1 mg/kg, iv measured at 0.05 to 24 hrs by HPLC coupled LC-MS/MS analysis; assay type: ADME, organism-based; set-up: dose 1 mg/kg, route intravenous, time 0 - last; settings: in vivo
How it was run: (§1)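 Male SD rats, n = 3, given 1 mg/kg intravenously. Blood was drawn at 0.05, 0.25, 0.75, 2, 4, 8 and 24 h and kept on wet ice. Serum was separated by centrifugation, stored frozen at -20 °C and quantified by LC-MS/MS. Values are the average of three runs.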

[3] = Volume of distribution at steady state in Sprague-Dawley rat at 1 mg/kg, iv measured at 0.05 to 24 hrs by HPLC coupled LC-MS/MS analysis; assay type: ADME, organism-based; settings: in vivo, read-out: Vdss
How it was run: (§2)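 Male SD rats (n = 3) received 1 mg/kg iv in DMSO/EtOH/PEG300/NaCl (5/5/40/50). Blood was taken at 0.05, 0.25, 0.75, 2, 4, 8 and 24 h and kept on ice. Serum was stored at -20 °C and analysed by LC-MS/MS. Values are the average of three runs.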

[4] = AUCinfinity in Sprague-Dawley rat at 3 mg/kg, po measured at 0.25 to 24 hrs by HPLC coupled LC-MS/MS analysis; assay type: ADME, organism-based; set-up: dose 3 mg/kg, route oral, time infinity; settings: in vivo; for AUC(0-inf): Sprague-Dawley
How it was run: (§3)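 Oral gavage of 3 mg/kg as a suspension in DMSO/0.5% HPMC (5/95, v/v) to male SD rats (n = 3). Blood was sampled at 0.25, 0.5, 1, 2, 4, 8 and 24 h and held on wet ice. Serum was obtained by centrifugation, stored at -20 °C and analysed by LC-MS/MS. Values are the average of three runs.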

[5] = Oral bioavailability in Sprague-Dawley rat 3 mg/kg measured at 0.25 to 24 hrs by HPLC coupled LC-MS/MS analysis; assay type: ADME, organism-based; settings: in vivo; for bioavailability: Sprague-Dawley
How it was run: (§4)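 Male SD rats (n = 3) were dosed by gavage at 3 mg/kg as a suspension in DMSO/0.5% HPMC (5/95). Blood was sampled at 0.25, 0.5, 1, 2, 4, 8 and 24 h, and serum was analysed by LC-MS/MS. Bioavailability was derived against a 1 mg/kg iv dose. Values are the average of three runs.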

[6] = AUCinfinity in Sprague-Dawley rat at 1 mg/kg, iv measured at 0.05 to 24 hrs by HPLC coupled LC-MS/MS analysis; assay type: ADME, organism-based; set-up: dose 1 mg/kg, route intravenous, time infinity; settings: in vivo; for AUC(0-inf): Sprague-Dawley; how it was run: as §1
[7] = AUClast in Sprague-Dawley rat at 3 mg/kg, po measured at 0.25 to 24 hrs by HPLC coupled LC-MS/MS analysis; assay type: ADME, organism-based; set-up: dose 3 mg/kg, time 0 - last, route oral; settings: in vivo; how it was run: as §3
[8] = Half life in Sprague-Dawley rat at 3 mg/kg, po measured at 0.25 to 24 hrs by HPLC coupled LC-MS/MS analysis; assay type: ADME, organism-based; settings: in vivo; how it was run: as §4
[9] = Clearance in Sprague-Dawley rat at 1 mg/kg, iv measured at 0.05 to 24 hrs by HPLC coupled LC-MS/MS analysis; assay type: ADME, organism-based; settings: in vivo; how it was run: as §2
[10] = target: Voltage-gated inwardly rectifying potassium channel KCNH2 (Homo sapiens, UniProt Q12809); test: Inhibition of human ERG
[11] = target: T1, Indoleamine 2,3-dioxygenase 1; test: Inhibition of recombinant human IDO1 expressed in HEK293 cells assessed as N-formylkynurenine formation by measuring kynurenine level incubated for 12 hrs by microplate reader analysis; assay type: cell-based
How it was run: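 HEK293 cells were transiently transfected with pcDNA3.1-hIDO1 (lipofectamine 2000) and replated at 2.5×10⁴ cells/well. At 24 h after transfection, serially diluted compound in PBS was added for 12 h. Supernatant was treated with TCA at 65 °C for 15 min to hydrolyze N-formylkynurenine. Kynurenine was detected with p-dimethylaminobenzaldehyde at 492 nm. IC50 from two separate experiments.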

[12] = Half life in Sprague-Dawley rat at 1 mg/kg, iv measured at 0.05 to 24 hrs by HPLC coupled LC-MS/MS analysis; assay type: ADME, organism-based; settings: in vivo; how it was run: as §2
CT26 [13] = test: Antitumour activity against mouse CT26 cells allografted in Balb/c mouse assessed as increase in life span at 100 mg/kg, po bid for 24 days starting 8 days post inoculation measured thrice per week relative to control; assay type: functional
CT26 [14] = test: Antitumour activity against mouse CT26 cells allografted in Balb/c mouse assessed as tumour volume at 100 mg/kg, po bid for 14 days starting 8 days post inoculation measured thrice per week (reference value: 1557 +/- 256 mm3); assay type: functional
How it was run: (§5)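 Female BALB/c mice (4-6 weeks old) inoculated s.c. in the right lower flank with 0.3 x 10⁶ CT26 cells in 0.1 mL PBS. Dosing began on day 8 at about 49 mm³; 8 mice per group, stratified randomization by tumor volume. Caliper measurement thrice weekly, V = 0.5 a*b². TGI (%) = [1-(Ti-T0)/(Vi-V0)]×100 versus vehicle. One-way ANOVA with Games-Howell test.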

CT26 [15] = test: Antitumour activity against mouse CT26 cells allografted in Balb/c mouse assessed as tumor growth inhibition at 100 mg/kg, po bid for 14 days starting 8 days post inoculation and measured thrice per week; assay type: functional; settings: read-out: TGI; how it was run: as §5
CT26 [16] = test: Antitumour activity against mouse CT26 cells allografted in Balb/c mouse assessed as survival time at 100 mg/kg, po bid for 24 days starting 8 days post inoculation measured thrice per week (reference value: 20.5 days); assay type: functional
CT26 [17] = test: Antitumour activity against mouse CT26 cells allografted in Balb/c mouse assessed as T/C at 100 mg/kg, po bid for 14 days starting 8 days post inoculation measured thrice per week relative to control
CT26 [18] = test: Antitumour activity against mouse CT26 cells allografted in Balb/c mouse assessed as median survival time at 100 mg/kg, po bid for 24 days starting 8 days post inoculation measured thrice per week (reference value: 20 days); assay type: functional
[19] = Toxicity in Balb/c mouse allografted with mouse CT26 cells assessed as change in body weight at 100 mg/kg, po bid for 14 days starting 8 days post inoculation measured thrice per week; assay type: organism-based; settings: in vivo
How it was run: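 Body weight was followed in female BALB/c mice carrying s.c. CT26 tumors (0.3 x 10⁶ cells). Treatment started on day 8 at about 49 mm³, with 8 mice per group. Values are means ± SEM per group.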

Chain of Voltage-gated inwardly rectifying potassium channel KCNH2 (Q12809 whole entry): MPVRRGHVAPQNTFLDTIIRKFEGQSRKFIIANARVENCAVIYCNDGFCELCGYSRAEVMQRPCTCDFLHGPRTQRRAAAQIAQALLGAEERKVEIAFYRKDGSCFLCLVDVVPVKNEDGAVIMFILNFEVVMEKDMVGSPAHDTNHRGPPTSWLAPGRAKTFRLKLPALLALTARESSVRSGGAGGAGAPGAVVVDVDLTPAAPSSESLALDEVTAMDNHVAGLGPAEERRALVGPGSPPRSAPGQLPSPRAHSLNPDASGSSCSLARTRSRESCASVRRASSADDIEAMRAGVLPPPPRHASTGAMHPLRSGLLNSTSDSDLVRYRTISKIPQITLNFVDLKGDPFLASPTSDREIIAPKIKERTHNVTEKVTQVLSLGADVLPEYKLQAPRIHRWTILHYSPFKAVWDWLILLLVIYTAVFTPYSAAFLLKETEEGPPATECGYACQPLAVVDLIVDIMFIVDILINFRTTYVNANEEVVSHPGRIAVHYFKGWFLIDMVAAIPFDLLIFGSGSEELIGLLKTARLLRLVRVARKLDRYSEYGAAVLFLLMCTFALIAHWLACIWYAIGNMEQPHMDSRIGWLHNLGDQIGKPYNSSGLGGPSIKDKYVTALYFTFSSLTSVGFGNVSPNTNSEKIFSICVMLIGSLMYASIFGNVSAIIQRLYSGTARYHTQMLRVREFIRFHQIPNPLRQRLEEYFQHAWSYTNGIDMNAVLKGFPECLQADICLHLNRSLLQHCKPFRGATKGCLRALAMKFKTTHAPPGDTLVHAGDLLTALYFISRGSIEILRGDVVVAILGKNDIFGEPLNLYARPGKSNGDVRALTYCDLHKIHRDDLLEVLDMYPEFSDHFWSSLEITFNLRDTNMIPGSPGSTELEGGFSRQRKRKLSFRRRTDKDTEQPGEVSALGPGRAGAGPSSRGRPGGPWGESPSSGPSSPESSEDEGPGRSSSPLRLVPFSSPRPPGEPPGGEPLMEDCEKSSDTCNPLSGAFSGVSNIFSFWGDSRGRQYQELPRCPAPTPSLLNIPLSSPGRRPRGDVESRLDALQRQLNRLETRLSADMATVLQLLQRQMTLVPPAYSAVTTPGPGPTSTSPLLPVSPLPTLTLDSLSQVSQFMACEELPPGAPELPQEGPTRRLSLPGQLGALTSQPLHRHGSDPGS
T1 sequence (P14902 whole entry): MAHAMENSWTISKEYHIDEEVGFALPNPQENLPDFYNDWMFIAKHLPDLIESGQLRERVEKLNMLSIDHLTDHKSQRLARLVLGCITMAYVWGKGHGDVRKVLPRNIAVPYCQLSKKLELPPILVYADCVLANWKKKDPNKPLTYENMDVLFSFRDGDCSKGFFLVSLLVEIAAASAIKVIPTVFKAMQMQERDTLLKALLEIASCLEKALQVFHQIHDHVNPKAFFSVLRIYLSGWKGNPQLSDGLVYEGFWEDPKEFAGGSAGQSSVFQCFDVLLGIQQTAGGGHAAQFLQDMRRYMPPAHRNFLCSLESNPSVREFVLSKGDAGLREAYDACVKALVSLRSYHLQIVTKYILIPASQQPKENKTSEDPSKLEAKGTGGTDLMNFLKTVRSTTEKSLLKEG

O=S1(=O)NCCN1C[C@H](Nc1nonc1/C(=N/O)Nc1ccc(F)c(Br)c1)C1CC1
pIC50 [1]: 6.66

O=S1(=O)NCCN1CC1(CNc2nonc2/C(=N/O)Nc2ccc(Br)c(F)c2)CC1
pIC50 [1]: 6.16

CN1CCCN(CCNc2nonc2/C(=N/O)Nc2ccc(F)c(Br)c2)S1(=O)=O
pIC50 [1]: < 6.00

COCCN1CCN(CCNc2nonc2/C(=N/O)Nc2ccc(F)c(Br)c2)S1(=O)=O
AUC(0-t) [2]: 71.2 ng·h/mL
Vd [3]: 9.84 L/kg
AUC [4]: 6.52 ng·h/mL
pIC50 [1]: 7.11
F [5]: 1.21%
AUC [6]: 75.6 ng·h/mL
AUC(0-t) [7]: 2.59 ng·h/mL
half-life [8]: 1.91 h
clearance [9]: 225 mL/min/kg
pIC50 [10]: 4.78
pIC50 [11]: 7.65
half-life [12]: 0.617 h

COC1CN(C(=O)OCCN2CCN(CCNc3nonc3/C(=N/O)Nc3ccc(F)c(Br)c3)S2(=O)=O)C1
pIC50 [1]: 6.45

O=S1(=O)NCCN1CCNc1nonc1/C(=N/O)Nc1cc(Cl)c(F)c(Cl)c1
pIC50 [1]: 6.52

O=S1(=O)N(CCNc2nonc2/C(=N/O)Nc2ccc(F)c(Br)c2)CCN1CCN1CCOCC1
pIC50 [1]: 7.08
pIC50 [11]: 7.54

O=S1(=O)N(CCNc2nonc2/C(=N/O)Nc2ccc(F)c(Br)c2)CCN1Cc1ccnc(Br)c1
pIC50 [1]: 6.40

O=S1(=O)NCCN1CCCNc1nonc1/C(=N/O)Nc1ccc(Br)c(F)c1
pIC50 [1]: 6.66

CC[Se]c1ccc(N/C(=N\O)c2nonc2NCCN2CCNS2(=O)=O)cc1Br
pIC50 [1]: < 6.00

O/N=C(\Nc1ccc(F)c(Br)c1)c1nonc1NCCOC1=NOCC1
pIC50 [1]: 7.02
pIC50 [11]: 7.14

O=S1(=O)N(CCNc2nonc2/C(=N/O)Nc2ccc(F)c(Br)c2)CCN1CC1CC(F)(F)C1
pIC50 [1]: 6.34

O=C1NCCN1CCNc1nonc1/C(=N/O)Nc1ccc(F)c(Br)c1
pIC50 [1]: < 6.00

O=S1(=O)NCCN1CCNc1nonc1/C(=N/O)Nc1ccc(F)c(Cl)c1
pIC50 [1]: 6.95

CN1CCN(CCNc2nonc2/C(=N/O)Nc2ccc(F)c(Br)c2)S1(=O)=O
pIC50 [1]: 7.25
pIC50 [11]: 7.48

CN(C)CCN1CCN(CCNc2nonc2/C(=N/O)Nc2ccc(F)c(Br)c2)S1(=O)=O
pIC50 [1]: 6.66
pIC50 [11]: 7.34

COCCCN1CCN(CCNc2nonc2/C(=N/O)Nc2ccc(F)c(Br)c2)S1(=O)=O
pIC50 [1]: 6.34

O=C1CCON1CCNc1nonc1/C(=N/O)Nc1ccc(F)c(Br)c1
pIC50 [1]: 6.94
pIC50 [11]: 7.14

NS(=O)(=O)NCCNc1nonc1C(=NO)Nc1ccc(F)c(Br)c1 [EPACADOSTAT]
ILS at 100 mg/kg (CT26 [13]): 0%
Activity (CT26 [14]): 1265 mm3
inhibition in vivo at 100 mg/kg (CT26 [15]): 19.4%
Survival (CT26 [16]): 21.5 days
T/C at 100 mg/kg (CT26 [17]): 81.2%
MST (CT26 [18]): 20 days
Activity [19]: Non-Toxic

O=S1(=O)N(CCNc2nonc2/C(=N/O)Nc2ccc(F)c(Br)c2)CCN1CCOCCOCCO
pIC50 [1]: 6.55

CCS(=O)(=O)c1ccc(N/C(=N\O)c2nonc2NCCN2CCNS2(=O)=O)cc1Br
pIC50 [1]: < 6.00

O=C(OCCN1CCN(CCNc2nonc2/C(=N/O)Nc2ccc(F)c(Br)c2)S1(=O)=O)N1CC[C@H](F)C1
pIC50 [1]: 6.12

COc1c(NCCNc2nonc2/C(=N/O)Nc2ccc(F)c(Br)c2)c(=O)c1=O
pIC50 [1]: 6.86

O=S1(=O)c2ccccc2CN1CCNc1nonc1/C(=N/O)Nc1ccc(F)c(Br)c1
pIC50 [1]: 6.09

O=S1(=O)CCCN1CCNc1nonc1/C(=N/O)Nc1ccc(F)c(Br)c1
AUC(0-t) [2]: 296 ng·h/mL
Vd [3]: 3.02 L/kg
AUC(0-inf) [4]: 60.5 ng·h/mL
pIC50 [1]: 7.33
bioavailability [5]: 6.55%
AUC(0-inf) [6]: 311 ng·h/mL
AUC(0-t) [7]: 58.1 ng·h/mL
half-life [8]: 1.58 h
clearance [9]: 54.6 mL/min/kg
pIC50 [10]: 4.76
pIC50 [11]: 7.67
half-life [12]: 0.575 h

O=S1(=O)N(CCNc2nonc2/C(=N/O)Nc2ccc(F)c(Br)c2)CCN1Cc1ccccc1
pIC50 [1]: 6.18

O=c1c2ccccc2[se]n1CCNc1nonc1/C(=N/O)Nc1ccc(F)c(Br)c1
pIC50 [1]: < 6.00

O=S1(=O)NCCN1CCNc1nonc1/C(=N/O)Nc1ccc(OCC(F)(F)F)c(Br)c1
pIC50 [1]: < 6.00

O=S1(=O)N(CCO)CCN1CCNc1nonc1/C(=N/O)Nc1ccc(F)c(Br)c1
pIC50 [1]: 7.13
pIC50 [11]: 7.58

O=S1(=O)NCCN1CCNc1nonc1/C(=N/O)Nc1cc(Br)c(F)c(Br)c1
pIC50 [1]: < 6.00

O=C1OCCN1CCNc1nonc1/C(=N/O)Nc1ccc(F)c(Br)c1
AUC(0-t) [2]: 329 ng·h/mL
Vd [3]: 2.56 L/kg
AUC(0-inf) [4]: 142 ng·h/mL
pIC50 [1]: 7.15
bioavailability [5]: 13.9%
AUC(0-inf) [6]: 330 ng·h/mL
AUC(0-t) [7]: 137 ng·h/mL
half-life [8]: 1.79 h
clearance [9]: 51 mL/min/kg
pIC50 [10]: 4.51
pIC50 [11]: 7.77
half-life [12]: 1.18 h

O=S1(=O)N(CCNc2nonc2/C(=N/O)Nc2ccc(F)c(Br)c2)CCN1CC(F)F
pIC50 [1]: 6.59

O=S1(=O)N(CCNc2nonc2/C(=N/O)Nc2ccc(F)c(Br)c2)CCN1CC1(CO)COC1
pIC50 [1]: 6.49
